Data published in ChEMBL document CHEMBL1177674, “2-acylamino-4,6-diphenylpyridine derivatives as novel GPR54 antagonists with good brain exposure and in vivo efficacy for plasma LH level in male rats” (Bioorg Med Chem, 2010).
pIC50: −log10 of the molar value.

Legend:
KiSS-1 receptor [1] = biological target: T1, KiSS-1 receptor (Homo sapiens, UniProt Q969F8); assay: Displacement of [125I]metastin from human GPR54 receptor expressed in CHO cells; format: cell-based
Summary of the method: (§1)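 Membranes came from CHO cells stably expressing human or rat GPR54. They were incubated with 135 pM 125I-metastin (40–54) plus compound for 60 min at 25 °C, in Tris binding buffer pH 7.4 with protease inhibitors and 1 mg/ml BSA. Samples were filtered through PEI-pretreated GF/C filters, buffer-washed, and the bound radioactivity was counted.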

KiSS-1 receptor [2] = biological target: KiSS-1 receptor (Rattus norvegicus, UniProt Q924U1); assay: Displacement of [125I]metastin from rat GPR54 receptor expressed in CHO cells; format: cell-based; summary of the method: as §1
[3] = Lipophilicity, log D at pH 7.4; format: physicochemical; settings: buffer
Caco-2 = assay: Ratio of permeability from basolateral to apical side to apical to basolateral side of human Caco-2 cells; format: ADME, cell-based
Summary of the method: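 Caco-2 monolayers were grown to confluence on collagen-coated polycarbonate Transwell membranes. Assay buffer was HBSS with 10 mmol/L HEPES, 15 mmol/L glucose and 1% BSA, pH 7.3–7.5. Compound was dosed apically or basolaterally at 37 °C, 5% CO2. Receivers were sampled at 1 and 2 h and donors at 2 h, in duplicate. A cell-free membrane corrected for nonspecific binding. The B-to-A/A-to-B ratio was derived.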

Rattus norvegicus = assay: Decrease in leutinizing hormone level in castrated Wistar rat plasma at 0.22 mg/kg, iv for 5 times with 10 mins interval measured after 60 mins postdose by radioimmunoassay; format: functional; design: scale not given: the % may be the effect or the level left
Summary of the method: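 Male Wistar rats, 11 weeks old, were castrated 7 days before testing. Compound was suspended at […] in 20% DMSO-40% PEG400. It was given at 0.22 mg/kg (0.8 ml/kg) via jugular catheter five times at 10 min intervals, for 1.1 mg/kg total. Vehicle served as control; n = 8 per group. Blood was drawn before dosing and at 25–180 min, then aprotinin–EDTA plasma was prepared. Values are means SE of eight.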

KiSS-1 receptor [4] = biological target: T1, KiSS-1 receptor; assay: Antagonist activity at human GPR54 receptor assessed as inhibition of metastin-induced calcium mobilization; format: functional
Summary of the method: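 Cells in MEM with 10% dFBS, penicillin and streptomycin, plated at 30,000 cells/well and cultured overnight. Loaded 60 min at 37 °C in Hepes-buffered saline (pH 7.4) containing 0.1% BSA, Fluo-3AM, 1.25 mM probenecid and 0.04% Pluronic F-127. Washed at 37 °C in the same buffer with BSA and probenecid. Ca²⁺ mobilization read on FLIPR.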

T1 sequence (Q969F8 whole entry): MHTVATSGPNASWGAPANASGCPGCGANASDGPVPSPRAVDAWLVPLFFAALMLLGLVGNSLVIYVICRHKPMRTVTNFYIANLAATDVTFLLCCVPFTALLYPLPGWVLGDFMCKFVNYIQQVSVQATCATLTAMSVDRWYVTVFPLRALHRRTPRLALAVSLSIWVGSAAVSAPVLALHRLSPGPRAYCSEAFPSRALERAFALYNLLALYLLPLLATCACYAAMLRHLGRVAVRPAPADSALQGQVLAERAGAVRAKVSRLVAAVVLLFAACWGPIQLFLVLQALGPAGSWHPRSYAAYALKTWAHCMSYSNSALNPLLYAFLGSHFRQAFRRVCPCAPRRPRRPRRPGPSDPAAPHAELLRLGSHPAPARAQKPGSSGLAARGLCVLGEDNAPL
Sequence of KiSS-1 receptor (Rattus norvegicus, UniProt Q924U1) (Q924U1 whole entry): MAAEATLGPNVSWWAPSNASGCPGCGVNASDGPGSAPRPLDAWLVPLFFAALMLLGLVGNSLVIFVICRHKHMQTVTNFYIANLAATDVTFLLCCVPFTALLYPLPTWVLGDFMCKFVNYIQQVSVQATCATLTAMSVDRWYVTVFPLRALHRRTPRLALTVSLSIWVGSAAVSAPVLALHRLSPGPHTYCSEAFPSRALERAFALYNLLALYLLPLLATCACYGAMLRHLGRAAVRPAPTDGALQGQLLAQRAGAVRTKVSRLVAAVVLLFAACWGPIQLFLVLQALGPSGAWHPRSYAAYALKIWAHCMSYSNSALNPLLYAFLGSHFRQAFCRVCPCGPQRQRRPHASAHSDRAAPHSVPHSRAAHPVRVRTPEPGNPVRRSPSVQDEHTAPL

SMILES	pIC50 (KiSS-1 receptor [1])	logD [3]	also measured
N#Cc1c(-c2cccc(NC(=O)CN3CCCC3)c2)cc(-c2ccc(F)cc2O)nc1NC(=O)c1ccco1	7.82	–	–
CN1CCN(Cc2cccc(-c3cc(-c4ccc(F)cc4O)nc(NC(=O)c4ccco4)c3C#N)c2)CC1	7.74	–	–
N#Cc1c(-c2cccc(NC(=O)[C@H]3CCCN3)c2)cc(-c2ccc(F)cc2O)nc1NC(=O)c1ccco1	7.80	–	–
N#Cc1c(-c2cccc(NC(=O)CCN)c2)cc(-c2ccc(F)cc2O)nc1NC(=O)c1cccs1	–	2.14	Ratio (Caco-2): 49
CN(C)CCN(C)c1cccc(-c2cc(-c3ccc(F)cc3O)nc(NC(=O)c3ccco3)c2C#N)c1	7.52	–	–
CCC(CC(=O)Nc1cccc(-c2cc(-c3ccc(F)cc3O)nc(NC(=O)c3ccco3)c2C#N)c1)N(CC)CC (racemic)	7.66	–	–
CCN(CC)CCC(=O)Nc1cccc(-c2cc(-c3ccc(F)cc3O)nc(NC(=O)c3ccco3)c2C#N)c1	7.80	–	–
CCN1CCN(Cc2cccc(-c3cc(-c4ccc(F)cc4O)nc(NC(=O)c4ccco4)c3C#N)c2)CC1	7.70	–	–
CCN(CC)C(C)CC(=O)Nc1cccc(-c2cc(-c3ccc(F)cc3O)nc(NC(=O)c3ccco3)c2C#N)c1 (racemic)	7.77	–	–
CN(C)CCNC(=O)c1cccc(-c2cc(-c3ccc(F)cc3O)nc(NC(=O)c3ccco3)c2C#N)c1	7.70	–	–
N#Cc1c(-c2cccc(CN3CCCNCC3)c2)cc(-c2ccc(F)cc2O)nc1NC(=O)c1ccco1	7.60	–	–
CC(CC(=O)Nc1cccc(-c2cc(-c3ccc(F)cc3O)nc(NC(=O)c3ccco3)c2C#N)c1)N(C)C (racemic)	7.74	–	–
CCN(CC)CC(=O)Nc1cccc(-c2cc(-c3ccc(F)cc3O)nc(NC(=O)c3ccco3)c2C#N)c1	7.52	–	–
CN1CCC[C@H]1CC(=O)Nc1cccc(-c2cc(-c3ccc(F)cc3O)nc(NC(=O)c3ccco3)c2C#N)c1	7.74	–	–
CN(C)CC(=O)Nc1cccc(-c2cc(-c3ccccc3O)nc(NC(=O)c3cccs3)c2C#N)c1	6.74	3.07	Ratio (Caco-2): 1
CN1CCN(c2cccc(-c3cc(-c4ccc(F)cc4O)nc(NC(=O)c4ccco4)c3C#N)c2)CC1	7.82	–	–

Second part, led by results:

pIC50 (KiSS-1 receptor [1])	logD [3]	SMILES	also measured
8.01	–	N#Cc1c(-c2cccc(CN3CCNCC3)c2)cc(-c2ccc(F)cc2O)nc1NC(=O)c1ccco1	–
8.00	–	CCN(C)CCC(=O)Nc1cccc(-c2cc(-c3ccc(F)cc3O)nc(NC(=O)c3ccco3)c2C#N)c1	–
8.00	2.13	N#Cc1c(-c2cccc(NC(=O)C[C@H]3CCCN3)c2)cc(-c2ccc(F)cc2O)nc1NC(=O)c1ccco1	pIC50 (KiSS-1 receptor [2]): 7.42
8.01	–	CC(C)NC(C)CC(=O)Nc1cccc(-c2cc(-c3ccc(F)cc3O)nc(NC(=O)c3ccco3)c2C#N)c1 (racemic)	–
8.08	2.66	CNCC(=O)Nc1cccc(-c2cc(-c3ccc(F)cc3O)nc(NC(=O)c3ccco3)c2C#N)c1	pIC50 (KiSS-1 receptor [2]): 7.59
8.00	2.95	CN(C)CCC(=O)Nc1cccc(-c2cc(-c3ccc(F)cc3O)nc(NC(=O)c3ccco3)c2C#N)c1	pIC50 (KiSS-1 receptor [2]): 7.33; Ratio (Caco-2): 4.3
7.92	3.31	CN(C)CC(=O)Nc1cccc(-c2cc(-c3ccc(F)cc3O)nc(NC(=O)c3ccco3)c2C#N)c1	pIC50 (KiSS-1 receptor [2]): 6.89; Ratio (Caco-2): 1.4
8.14	–	N#Cc1c(-c2cccc(N3CCCNCC3)c2)cc(-c2ccc(F)cc2O)nc1NC(=O)c1ccco1	–
7.96	4.1	CCN1CCN(c2cccc(-c3cc(-c4ccc(F)cc4O)nc(NC(=O)c4ccco4)c3C#N)c2)CC1	pIC50 (KiSS-1 receptor [2]): 7.33; Ratio (Caco-2): 1
8.34	2.13	CNCCC(=O)Nc1cccc(-c2cc(-c3ccc(F)cc3O)nc(NC(=O)c3ccco3)c2C#N)c1	pIC50 (KiSS-1 receptor [2]): 7.70
7.85	–	N#Cc1c(-c2cccc(NC(=O)CC3CCCCN3)c2)cc(-c2ccc(F)cc2O)nc1NC(=O)c1ccco1 (racemic)	–
8.44	2.72	N#Cc1c(-c2cccc(N3CCNCC3)c2)cc(-c2ccc(F)cc2O)nc1NC(=O)c1ccco1	pIC50 (KiSS-1 receptor [2]): 7.82; Activity (Rattus norvegicus): 32%; pIC50 (KiSS-1 receptor [4]): 6.03; Ratio (Caco-2): 1.2
8.00	–	CCNC(C)CC(=O)Nc1cccc(-c2cc(-c3ccc(F)cc3O)nc(NC(=O)c3ccco3)c2C#N)c1 (racemic)	–
8.10	2.29	N#Cc1c(-c2cccc(NC(=O)C[C@@H]3CCCN3)c2)cc(-c2ccc(F)cc2O)nc1NC(=O)c1ccco1	pIC50 (KiSS-1 receptor [2]): 7.59
8.10	–	CCNC(CC)CC(=O)Nc1cccc(-c2cc(-c3ccc(F)cc3O)nc(NC(=O)c3ccco3)c2C#N)c1 (racemic)	–
8.39	–	N#Cc1c(-c2cccc(NC(=O)CN)c2)cc(-c2ccc(F)cc2O)nc1NC(=O)c1ccco1	–
